# Laboratory results as given in article PMC7016294 (Acta Pharmaceutica Sinica. B, 2019).
# Where “and” joins values, the source holds several entries; their conditions need not be identical. Identical values can stand only once.
# Key:
# [1] = system: peripheral blood lymphocytes; assay: Peripheral blood lymphocytes; type: in vivo; conditions: SD rats, single oral dose (3 mg/kg), 1 week later
# In short: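 Male SD rats (6–8 weeks) were randomised and bled (20 μL, tail vein) for a baseline (0 h) lymphocyte count on a haematology analyser. Each received one oral dose of test compound (0.3, 1 or 3 mg/kg, in distilled water) or vehicle. Lymphocytes were counted again at 2, 4, 8, 12, 24, 72, 96, 144 and 168 h; n = 5.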
# [2] = Heart rate measurement after a single oral dose; type: in vivo; conditions: SD rats, single oral dose 10 mg/kg
# In short: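 Male SD rats (6–8 weeks) had baseline heart rate taken with a non-invasive rodent blood-pressure/heart-rate meter. They then received a single oral 10 mg/kg dose of test compound in distilled water, or vehicle. Heart rate was re-measured at 2, 4, 8, 12, 24 and 48 h after dosing; n = 5.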
# [3] = system: SDS-induced skin irritation; assay: SDS-induced acute skin irritation and inflammation mouse model; type: in vivo; conditions: KM mice, MTX 1.5 mg/kg, data not shown
# In short: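 Female KM mice had back hair removed and received 200 μL 15% SDS topically once daily for 7 days. From Day 8 they were dosed orally each day for 10 days with test compound (0.3–2.4 mg/kg, in water) or vehicle. On Day 18, skin thickness was measured. Skin was then fixed in 4% paraformaldehyde, cut into 5 μm H&E sections and scored blind (0–3 each) for epidermal thickening, fibroplasia, inflammatory infiltration and vasodilatation; n = 11.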
# S1P3 (EDG3) = S1P3 (EDG3) (Homo sapiens, UniProt Q99500); assay: β-arrestin assay; type: cell-based
# Sequence of S1P3 (EDG3) (Q99500 whole entry, the tested form may be a part): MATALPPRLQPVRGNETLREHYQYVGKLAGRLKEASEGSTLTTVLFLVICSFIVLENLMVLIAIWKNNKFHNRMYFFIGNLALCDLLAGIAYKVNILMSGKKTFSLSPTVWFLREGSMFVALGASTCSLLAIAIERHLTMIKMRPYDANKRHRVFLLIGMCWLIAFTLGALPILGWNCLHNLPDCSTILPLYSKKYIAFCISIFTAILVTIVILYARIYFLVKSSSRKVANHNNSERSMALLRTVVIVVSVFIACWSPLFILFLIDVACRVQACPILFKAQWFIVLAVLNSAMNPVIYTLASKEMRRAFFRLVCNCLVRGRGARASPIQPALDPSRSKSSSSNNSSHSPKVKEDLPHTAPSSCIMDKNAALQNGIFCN
# In short: (§1)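 Test compound (DMSO stock), at a range of concentrations, was added for 2 or 4 h at 37 °C. Receptor–β-arrestin recruitment was read as β-galactosidase enzyme-fragment complementation, with chemiluminescence measured after 1 h in detection reagent at room temperature. Activity was computed from the concentration series.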
# S1P4 (EDG6) = target: T1, S1P4 (EDG6) (Homo sapiens, UniProt O95977); assay: β-arrestin assay; type: cell-based
# T1 sequence (O95977 1-384): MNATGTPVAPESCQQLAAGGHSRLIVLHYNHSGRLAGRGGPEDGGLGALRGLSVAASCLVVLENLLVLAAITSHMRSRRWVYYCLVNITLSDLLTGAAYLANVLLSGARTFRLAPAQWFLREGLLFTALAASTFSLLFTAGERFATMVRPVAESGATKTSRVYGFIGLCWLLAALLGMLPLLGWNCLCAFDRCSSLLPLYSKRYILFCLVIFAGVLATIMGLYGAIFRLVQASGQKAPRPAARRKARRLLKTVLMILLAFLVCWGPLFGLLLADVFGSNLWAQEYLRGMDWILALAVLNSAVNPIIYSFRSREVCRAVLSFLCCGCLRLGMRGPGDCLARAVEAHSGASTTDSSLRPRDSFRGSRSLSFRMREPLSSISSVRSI
# In short: as §1
smiles,measurement,setting,value
"CCCCCCCCc1ccc(CCC(N)(CO)CO)cc1 [FTY720, fingolimod]",Lymphocyte reduction 1 week after one administration,[1],26%
same,Duration of heart rate decrease,[2],12 h
same,Heart rate decrease,"[2]; as early as 2 h after treatment, 10 mg/kg",22% and 20%
"CN(Cc1cnc2nc(N)nc(N)c2n1)c1ccc(C(=O)N[C@@H](CCC(=O)O)C(=O)O)cc1 [MTX, Methotrexate]",Body weight during treatment,[3],started to decline from Day 10
"CCCCCCCCCCCCC/C=C/[C@@H](O)[C@@H](N)COP(=O)(O)O [S1P, Sphingosine-1-phosphate]",EC50,S1P3 (EDG3),17.7 nM
same,EC50,S1P4 (EDG6),49.1 nM
